Results: ChEMBL document CHEMBL3286381 (J Med Chem, 2014)
Calls of active or inactive are those of the source. The calls are words filed in the database; no cut-off is given here.

Experiments:
[1] = molecular target: T1, Ectonucleotide pyrophosphatase/phosphodiesterase family member 1 (Homo sapiens) (UniProt P22413); test: Inhibition of NPP1 in human HTB-85 cells using pNP-TMP as substrate at 100 uM after 20 mins […]; format: cell-based
T1 sequence (whole entry): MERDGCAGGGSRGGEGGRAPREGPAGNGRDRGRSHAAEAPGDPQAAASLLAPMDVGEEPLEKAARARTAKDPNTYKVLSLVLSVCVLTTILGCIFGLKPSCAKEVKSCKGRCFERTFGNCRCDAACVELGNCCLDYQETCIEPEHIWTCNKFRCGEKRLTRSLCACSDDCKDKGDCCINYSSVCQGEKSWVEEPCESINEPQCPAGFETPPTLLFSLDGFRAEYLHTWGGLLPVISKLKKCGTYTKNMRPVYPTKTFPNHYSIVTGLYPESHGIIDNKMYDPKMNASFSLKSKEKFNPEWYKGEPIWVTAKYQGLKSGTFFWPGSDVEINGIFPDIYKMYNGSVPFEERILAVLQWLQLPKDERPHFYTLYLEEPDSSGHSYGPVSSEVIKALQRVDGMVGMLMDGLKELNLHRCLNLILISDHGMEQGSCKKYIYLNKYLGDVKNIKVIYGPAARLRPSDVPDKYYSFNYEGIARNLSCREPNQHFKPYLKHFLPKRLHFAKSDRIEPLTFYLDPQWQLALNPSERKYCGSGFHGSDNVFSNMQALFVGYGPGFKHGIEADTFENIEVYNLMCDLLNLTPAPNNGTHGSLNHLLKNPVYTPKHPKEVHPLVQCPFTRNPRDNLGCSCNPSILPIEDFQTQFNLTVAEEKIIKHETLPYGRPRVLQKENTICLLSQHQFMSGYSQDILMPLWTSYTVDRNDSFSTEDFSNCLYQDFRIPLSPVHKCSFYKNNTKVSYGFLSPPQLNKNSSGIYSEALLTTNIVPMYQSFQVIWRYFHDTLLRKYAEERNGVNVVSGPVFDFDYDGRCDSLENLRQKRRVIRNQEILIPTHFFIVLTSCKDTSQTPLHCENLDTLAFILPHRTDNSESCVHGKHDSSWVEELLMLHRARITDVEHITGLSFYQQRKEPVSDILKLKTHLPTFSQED
In short: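 Assay on intact human osteocarcinoma HTB-85 (SaOS-2) cells as native NPP1 source, in 0.5 mL incubation mixture. pNP-TMP is added to 100 μM final with inhibitor at 100 μM. After 20 min, p-nitrophenol is read at 410 nm. Substrate alone is set as 100%. Three experiments in triplicate.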

[2] = molecular target: T2, Ectonucleoside triphosphate diphosphohydrolase 8 (Homo sapiens) (UniProt Q5MY95); test: Inhibition of human NTPDase-8 using ATP as substrate assessed as inorganic phosphate release at 100 uM after 15 mins relative to control
T2 sequence (whole entry): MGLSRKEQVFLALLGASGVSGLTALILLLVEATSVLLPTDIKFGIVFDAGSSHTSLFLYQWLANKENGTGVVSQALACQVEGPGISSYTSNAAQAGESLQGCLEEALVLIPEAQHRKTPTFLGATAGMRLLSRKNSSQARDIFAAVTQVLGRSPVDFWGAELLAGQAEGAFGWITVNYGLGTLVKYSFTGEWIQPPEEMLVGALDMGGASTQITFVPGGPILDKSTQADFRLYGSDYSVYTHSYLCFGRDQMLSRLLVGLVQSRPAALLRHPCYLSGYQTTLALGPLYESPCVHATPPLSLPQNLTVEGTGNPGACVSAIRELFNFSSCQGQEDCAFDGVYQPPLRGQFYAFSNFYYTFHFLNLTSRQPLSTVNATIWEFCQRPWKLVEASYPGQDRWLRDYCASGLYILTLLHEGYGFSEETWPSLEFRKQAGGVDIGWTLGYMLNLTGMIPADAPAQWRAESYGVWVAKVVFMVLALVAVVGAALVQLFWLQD
In short: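 Protein extracts are from COS-7 cells transiently transfected with human NTPDase1, 2, 3 or 8. Extract is preincubated for 3 min at 37 °C in Tris–Ringer buffer (pH 7.3). […] Three experiments in triplicate.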

[3] = molecular target: T3, Ectonucleotide pyrophosphatase/phosphodiesterase family member 1 (Homo sapiens, UniProt P22413); test: Mixed type inhibition of human NPP1 using pNP-TMP as substrate after 20 mins by Dixon and Cornish-Bowden method
T3 sequence (P22413 whole entry): T1 sequence (whole entry)
In short: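 Human NPP1 (COS-7 lysate) is tested with pNP-TMP hydrolysis at 37 °C in pH 8.5 Tris buffer, reading p-nitrophenol at […]. Substrate is 25, 50 and 100 μM, and inhibitor is 0, 25, 50 and 100 μM. Inhibition type, Ki and Ki′ (EIS complex dissociation constant) come from Dixon and Cornish–Bowden plots of three independent experiments.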

[4] = molecular target: T4, Ectonucleotide pyrophosphatase/phosphodiesterase family member 3 (Homo sapiens) (UniProt O14638); test: Inhibition of human NPP3 using pNP-TMP as substrate at 100 uM after 20 mins by reversed-phase HPLC analysis
T4 sequence (whole entry): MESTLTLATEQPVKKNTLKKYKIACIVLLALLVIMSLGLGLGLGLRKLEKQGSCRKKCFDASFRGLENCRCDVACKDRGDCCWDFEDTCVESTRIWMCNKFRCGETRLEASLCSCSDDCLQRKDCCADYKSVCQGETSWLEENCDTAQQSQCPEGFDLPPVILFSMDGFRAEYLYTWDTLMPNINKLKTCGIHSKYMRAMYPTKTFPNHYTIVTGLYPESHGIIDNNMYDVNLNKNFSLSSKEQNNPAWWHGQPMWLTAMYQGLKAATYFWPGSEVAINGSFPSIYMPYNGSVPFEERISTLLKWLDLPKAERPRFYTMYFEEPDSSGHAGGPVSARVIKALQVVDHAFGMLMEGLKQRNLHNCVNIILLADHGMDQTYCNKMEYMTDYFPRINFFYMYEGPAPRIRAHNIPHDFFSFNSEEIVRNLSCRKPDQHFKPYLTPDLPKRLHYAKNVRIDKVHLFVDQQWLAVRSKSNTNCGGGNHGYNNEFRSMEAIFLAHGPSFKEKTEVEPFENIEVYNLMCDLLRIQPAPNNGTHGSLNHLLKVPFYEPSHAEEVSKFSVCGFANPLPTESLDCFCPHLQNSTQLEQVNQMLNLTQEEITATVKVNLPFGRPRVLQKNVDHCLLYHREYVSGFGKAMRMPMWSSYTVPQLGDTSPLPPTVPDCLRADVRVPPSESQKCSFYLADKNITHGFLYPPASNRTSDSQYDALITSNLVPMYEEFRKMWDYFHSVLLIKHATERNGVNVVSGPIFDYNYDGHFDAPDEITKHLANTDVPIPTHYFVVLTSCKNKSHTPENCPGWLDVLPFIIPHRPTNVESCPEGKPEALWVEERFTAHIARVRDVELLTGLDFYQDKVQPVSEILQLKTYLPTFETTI

Nc1ncnc2c1ncn2[C@@H]1O[C@H](CO[P@](O)(=S)OP(=O)(O)CP(=O)(O)O)[C@@H](O)[C@H]1O
inhibition [1]: Active
inhibition [2]: 0.5%
IC50 [3]: 16.3 µM
Ki [3]: 4.5 µM
inhibition [4]: 23%

Nc1ncnc2c1ncn2[C@@H]1O[C@H](COP(=O)(O)CP(=O)(O)OP(O)(O)=S)[C@@H](O)[C@H]1O
inhibition [1]: Active
inhibition [2]: 7%
inhibition [4]: 23%

Nc1ncnc2c1ncn2[C@@H]1O[C@H](CO[P@](O)(=S)OP(=O)(O)C(Cl)(Cl)P(=O)(O)O)[C@@H](O)[C@H]1O
inhibition [1]: Active
inhibition [2]: 4.9%
IC50 [3]: 0.6 µM
Ki [3]: 0.685 µM
inhibition [4]: 23%

Nc1ncnc2c1ncn2[C@@H]1O[C@H](CO[P@@](O)(=S)OP(=O)(O)C(Cl)(Cl)P(=O)(O)O)[C@@H](O)[C@H]1O
inhibition [1]: Active
inhibition [2]: 0.5%
IC50 [3]: 31.2 µM
Ki [3]: 15.2 µM
inhibition [4]: 23%

Nc1ncnc2c1ncn2[C@@H]1O[C@H](CO[P@@](O)(=S)OP(=O)(O)CP(=O)(O)O)[C@@H](O)[C@H]1O
inhibition [1]: Active
inhibition [2]: 1.5%
IC50 [3]: 18.7 µM
Ki [3]: 1.3 µM
inhibition [4]: 23%
